Measurements from ChEMBL document CHEMBL1125597, “Potent inhibitory effect of a series of modified cyclodextrin sulfates (mCDS) on the replication of HIV-1 in vitro” (J Med Chem, 1991).

Key:
MOLT-4 [1] = assay: Suppressive effect on giant-cell formation against HIV-2GH-1 in MOLT-4 cells; type: functional, Homo sapiens
Outline: (§1)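 Uninfected MOLT-4 mixed 1:1 with persistently infected MOLT-4 (HIV-1 LAV-1 or HIV-2 GH-1 carriers), 5×10^5 cells/mL total, cultured 24 h with compound. Viable cells counted by trypan blue exclusion; fusion index = 1 − cells in test well/cells in uninfected MOLT-4 control. Median of 2 or 3 experiments.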

MT4 [2] = assay: Compound was evaluated for the anticoagulant activity; type: functional, Homo sapiens
Outline: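 Zucker activated partial thromboplastin time (APTT) method; value is the concentration (µg/mL) giving 2-fold APTT. Median of 2 or 3 experiments.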

MT4 [3] = assay: The minimum concentration for complete inhibition (IC100) of HIV-1 strain KK-1AIDS from human induced CPE in MT-4 cells.; type: functional
Outline: (§2)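 MT-4 cells infected 1 h with HIV-1 (LAV-1 or patient isolate KK-1 AIDS) at 0.001 TCID50 per cell, unbound virus washed off. Cultured 5 days with compound (12 doses, 0.49–1000 µg/mL); viable cells in infected and mock cultures by trypan blue. Minimum concentration fully preventing CPE; median of 2 or 3 experiments.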

MT4 [4] = assay: Compound was evaluated for the minimum concentration for appearance of MT-4 cell toxicity; type: functional, Homo sapiens
Outline: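 MT-4 cells incubated 5 days with test compound (12 doses, 0.49–1000 µg/mL); lowest concentration at which toxicity appears, viable cells by trypan blue staining in mock-infected cultures. Median of 2 or 3 experiments.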

MT4 [5] = assay: The minimum concentration for complete inhibition (IC100) of HIV-1 strain LAV-1 from human induced CPE in MT-4 cells.; type: functional; outline: as §2
MOLT-4 [6] = assay: Suppressive effect on giant-cell formation against HIV-1LAV-1 in MOLT-4 cells; type: functional, Homo sapiens; outline: as §1

COc1ccc(NCC2O[C@@H]3O[C@@H]4C(CNc5ccc(OC)cc5)O[C@@H](O[C@@H]5C(CNc6ccc(OC)cc6)O[C@H](O[C@@H]6C(CNc7ccc(OC)cc7)O[C@H](O[C@@H]7C(CNc8ccc(OC)cc8)O[C@H](O[C@@H]8C(CNc9ccc(OC)cc9)O[C@H](O[C@@H]9C(CNc%10ccc(OC)cc%10)O[C@H](O[C@H]2C(O)C3OS(=O)(=O)[O-])C(OS(=O)(=O)[O-])C9OS(=O)(=O)[O-])C(OS(=O)(=O)[O-])C8OS(=O)(=O)[O-])C(OS(=O)(=O)[O-])C7O)C(OS(=O)(=O)[O-])C6OS(=O)(=O)[O-])C(OS(=O)(=O)[O-])C5OS(=O)(=O)[O-])C(OS(=O)(=O)[O-])C4OS(=O)(=O)[O-])cc1.[Na+].[Na+].[Na+].[Na+].[Na+].[Na+].[Na+].[Na+].[Na+].[Na+].[Na+].[Na+] (stereo partly specified)
Supressive effect (MOLT-4 [1]): 40.2 µg/mL
APTT (MT4 [2]): 4.3 µg/mL
IC100 (MT4 [3]): 31.2 µg/mL
Cytotoxicity (MT4 [4]): >1000 µg/mL
IC100 (MT4 [5]): 0.98 µg/mL
Supressive effect (MOLT-4 [6]): 5.5 µg/mL

O=[PH](O)OCC1O[C@H]2O[C@@H]3C(CO[PH](=O)O)O[C@H](O[C@@H]4C(CO[PH](=O)O)O[C@H](O[C@@H]5C(CO[PH](=O)O)O[C@H](O[C@@H]6C(CO[PH](=O)O)O[C@H](O[C@@H]7C(CO[PH](=O)O)O[C@H](O[C@@H]8C(CO[PH](=O)O)O[C@H](O[C@H]1C(O)C2O)C(O)C8Cl)C(O)C7Cl)C(O)C6O[PH](=O)O)C(O)C5Cl)C(O)C4Cl)C(O)C3Cl (stereo partly specified) [CYCLODEXTRIN PHOSPHATE]
APTT (MT4 [2]): 47.2 µg/mL
IC100 (MT4 [3]): 40 µg/mL
Cytotoxicity (MT4 [4]): >1000 µg/mL
IC100 (MT4 [5]): 31.2 µg/mL

O=S(=O)([O-])OCC1O[C@@H]2O[C@@H]3C(COS(=O)(=O)[O-])O[C@H](O[C@@H]4C(COS(=O)(=O)[O-])O[C@@H](O[C@@H]5C(COS(=O)(=O)[O-])O[C@H](O[C@@H]6C(COS(=O)(=O)[O-])O[C@H](O[C@@H]7C(COS(=O)(=O)[O-])O[C@H](O[C@@H]8C(COS(=O)(=O)[O-])O[C@H](O[C@H]1C(O)C2OS(=O)(=O)[O-])C(OS(=O)(=O)[O-])C8O)C(OS(=O)(=O)[O-])C7O)C(OS(=O)(=O)[O-])C6O)C(OS(=O)(=O)[O-])C5O)C(OS(=O)(=O)[O-])C4O)C(OS(=O)(=O)[O-])C3O.[K+].[K+].[K+].[K+].[K+].[K+].[K+].[K+].[K+].[K+].[K+].[K+].[K+].[K+] (stereo partly specified) [CYCLODEXTRIN SULFATE (CDS)]
Supressive effect (MOLT-4 [1]): 519 µg/mL
APTT (MT4 [2]): 2.83 µg/mL
IC100 (MT4 [3]): 125 µg/mL
Cytotoxicity (MT4 [4]): >1000 µg/mL
IC100 (MT4 [5]): 31.2 µg/mL
Supressive effect (MOLT-4 [6]): 60 µg/mL
